What was measured:
[1] = molecular target: T1, Polyunsaturated fatty acid 5-lipoxygenase (Homo sapiens, UniProt P09917); assay: In vitro inhibition of polymorphonuclear leukocyte derived human 5-lipoxygenase
T1 sequence (P09917 whole entry): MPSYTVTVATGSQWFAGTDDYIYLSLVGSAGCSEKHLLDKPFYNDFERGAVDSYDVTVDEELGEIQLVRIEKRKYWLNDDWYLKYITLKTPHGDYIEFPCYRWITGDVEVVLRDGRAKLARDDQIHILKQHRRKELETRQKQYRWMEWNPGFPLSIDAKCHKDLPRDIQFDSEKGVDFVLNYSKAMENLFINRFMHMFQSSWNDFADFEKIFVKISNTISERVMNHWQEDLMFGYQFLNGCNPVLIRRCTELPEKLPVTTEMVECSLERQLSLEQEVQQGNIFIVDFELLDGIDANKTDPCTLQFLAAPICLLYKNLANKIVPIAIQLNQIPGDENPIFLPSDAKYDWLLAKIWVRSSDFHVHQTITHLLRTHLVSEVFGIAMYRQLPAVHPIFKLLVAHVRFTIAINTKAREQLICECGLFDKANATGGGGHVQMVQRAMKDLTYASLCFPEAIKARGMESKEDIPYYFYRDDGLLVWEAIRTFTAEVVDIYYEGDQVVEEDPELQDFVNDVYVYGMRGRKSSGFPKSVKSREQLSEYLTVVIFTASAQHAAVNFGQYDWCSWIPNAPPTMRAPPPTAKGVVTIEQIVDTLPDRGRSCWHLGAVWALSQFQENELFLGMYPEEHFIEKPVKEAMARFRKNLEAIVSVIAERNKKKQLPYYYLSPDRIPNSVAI
Procedure, shortened: (§1)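 PMNs from venous blood of healthy volunteers, isolated by dextran sedimentation and Percoll gradient (>90% pure) and held in Ca/Mg PBS with 1 mg/mL glucose and 1 μM indomethacin. Challenged with calcium ionophore and [14C]arachidonic acid for 3 min. 5-HETE measured by TLC and scintillation counting; IC50 read graphically.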

[2] = molecular target: T2, Polyunsaturated fatty acid 5-lipoxygenase (Rattus norvegicus, UniProt P12527); assay: In vitro inhibition of rat polymorphonuclear leukocyte 5-lipoxygenase
T2 sequence (P12527 whole entry): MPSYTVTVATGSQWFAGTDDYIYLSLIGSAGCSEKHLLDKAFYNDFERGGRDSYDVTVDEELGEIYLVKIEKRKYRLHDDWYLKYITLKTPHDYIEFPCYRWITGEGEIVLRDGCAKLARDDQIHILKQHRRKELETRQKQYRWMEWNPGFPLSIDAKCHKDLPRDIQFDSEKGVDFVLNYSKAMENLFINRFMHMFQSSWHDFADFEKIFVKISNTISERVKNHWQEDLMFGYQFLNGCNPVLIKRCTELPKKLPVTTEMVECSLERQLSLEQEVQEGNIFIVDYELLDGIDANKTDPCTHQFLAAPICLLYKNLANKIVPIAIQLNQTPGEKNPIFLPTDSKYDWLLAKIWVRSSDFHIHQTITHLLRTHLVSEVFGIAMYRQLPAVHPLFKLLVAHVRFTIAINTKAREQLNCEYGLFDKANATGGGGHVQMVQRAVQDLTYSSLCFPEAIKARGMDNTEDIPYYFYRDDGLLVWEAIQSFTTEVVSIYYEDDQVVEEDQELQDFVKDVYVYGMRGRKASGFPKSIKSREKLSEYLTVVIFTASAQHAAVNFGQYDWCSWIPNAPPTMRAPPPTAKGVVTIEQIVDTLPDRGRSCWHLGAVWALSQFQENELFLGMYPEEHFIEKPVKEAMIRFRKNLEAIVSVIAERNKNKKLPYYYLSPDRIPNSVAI
Procedure, shortened: (§2)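 Intact glycogen-elicited peritoneal PMNs pooled from 4–5 Sprague-Dawley rats (250 g), preincubated 5 min at 30 °C with compound in DMSO (≤0.1% final) plus 1 μM indomethacin. Challenge with [14C]arachidonic acid (4 μM) and A23187 (0.8 μM) for 3 min. Extraction, TLC, 5-HETE by scintillation counting.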

[3] = test system: Mus musculus; assay: In vivo inhibition of mouse ear inflammation; assay type: functional; parameters: concentration or dose not given beside the values
Procedure, shortened: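 Compound or ethanol vehicle applied topically to one ear of male DBA/2J mice 60 min before arachidonic acid (2 mg/ear). […] Groups of 5 mice.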

[4] = molecular target: T3, Arachidonate 12-lipoxygenase (Rattus norvegicus) (UniProt Q02759); assay: In vitro inhibitory activity against rat platelet 12-lipoxygenase at 100 uM
T3 sequence (whole entry): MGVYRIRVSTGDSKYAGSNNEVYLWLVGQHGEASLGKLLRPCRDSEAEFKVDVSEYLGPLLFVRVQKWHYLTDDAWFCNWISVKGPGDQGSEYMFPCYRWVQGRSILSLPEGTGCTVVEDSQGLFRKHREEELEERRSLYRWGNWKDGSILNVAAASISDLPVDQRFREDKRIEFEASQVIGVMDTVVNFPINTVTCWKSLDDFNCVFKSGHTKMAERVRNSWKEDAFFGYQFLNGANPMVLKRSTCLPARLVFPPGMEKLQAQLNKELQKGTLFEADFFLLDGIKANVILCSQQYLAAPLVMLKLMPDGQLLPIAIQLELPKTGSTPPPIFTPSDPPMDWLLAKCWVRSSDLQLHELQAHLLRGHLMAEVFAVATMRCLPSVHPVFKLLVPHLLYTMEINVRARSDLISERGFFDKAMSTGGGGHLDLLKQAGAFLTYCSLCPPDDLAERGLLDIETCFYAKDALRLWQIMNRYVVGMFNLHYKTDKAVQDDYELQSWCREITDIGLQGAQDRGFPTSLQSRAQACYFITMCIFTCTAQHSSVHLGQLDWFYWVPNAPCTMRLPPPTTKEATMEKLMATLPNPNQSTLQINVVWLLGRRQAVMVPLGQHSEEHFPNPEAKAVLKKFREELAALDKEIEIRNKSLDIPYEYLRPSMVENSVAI
Procedure, shortened: (§3)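 Cell-free cytosolic 12-lipoxygenase from Sprague-Dawley rat platelets (0.4 mg/mL), preincubated 5 min at 30 °C with compound in DMSO (≤0.1% final), 25 mM Tris pH 7.4, 1 μM indomethacin, 100 μM glutathione; reaction started with 6 μM [14C]arachidonic acid and quenched with citric acid/NDGA after 3 min. 12-HETE isolated by TLC and counted by scintillation; % inhibition, duplicate.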

[5] = molecular target: T4, Cyclooxygenase (Rattus norvegicus) (UniProt P35355+Q63921); assay: (§4) In vitro inhibitory activity against rat polymorphonuclear leukocyte Prostaglandin G/H synthase at 100 uM; assay type: functional
Procedure, shortened: (§5)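 Glycogen-elicited peritoneal PMNs from Sprague-Dawley rats were homogenized at 0 °C in 0.1 M Tris-HCl pH 8.2 with 10 μM NDGA. Compound (DMSO ≤0.1%) was preincubated 5 min at 37 °C, then 8 μM [14C]arachidonic acid with 4 mM glutathione and epinephrine was added for 10 min. TxB2 and PGF2α were measured by TLC and scintillation counting.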

[6] = molecular target: T3, Arachidonate 12-lipoxygenase (Rattus norvegicus); assay: In vitro inhibitory activity against rat platelet 12-lipoxygenase at 10 uM; procedure, shortened: as §3
[7] = molecular target: T4, Cyclooxygenase (Rattus norvegicus); assay: as §4; assay type: protein assay; procedure, shortened: as §5
[8] = test system: 5-lipoxygenase (Cavia porcellus); assay: Inhibitory activity against polymorphonuclear leukocyte 5-lipoxygenase using guinea pig supernatant at 10 uM
[9] = molecular target: T5, Polyunsaturated fatty acid 5-lipoxygenase (Homo sapiens) (UniProt P09917); assay: In vitro inhibitory activity against polymorphonuclear leukocyte 5-lipoxygenase in human cell at 10 uM
T5 sequence (whole entry): T1 sequence (P09917 whole entry)
Procedure, shortened: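 Human PMNs from venous blood of a healthy volunteer (EDTA) were purified by dextran sedimentation, a Percoll gradient and NH4Cl red-cell lysis (>90% pure). They were held in Ca/Mg PBS with 1 mg/mL glucose and 1 μM indomethacin, then challenged with A23187 (0.8 μM) and [14C]arachidonic acid (4 μM) for 3 min. 5-HETE was measured by TLC and scintillation counting.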

[10] = test system: Cavia porcellus; assay: In vivo inhibitory activity against guinea pig systemic anaphylaxis when administered a compound dose (200 mg/kg) perorally; assay type: functional; settings: po
Procedure, shortened: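 Male Hartley guinea pigs sensitised ip with ovalbumin (2.7 mg/kg) plus LPS adjuvant, then challenged 2 weeks later with 1% ovalbumin aerosol for 30 s. Pretreated with pyrilamine, indomethacin and propranolol 20 min before challenge. Compound given in PEG 400 1 h before challenge.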

[11] = molecular target: T5, Polyunsaturated fatty acid 5-lipoxygenase (Homo sapiens); assay: In vitro inhibitory activity against polymorphonuclear leukocyte 5-lipoxygenase in human cell at 1 uM; procedure, shortened: as §1
[12] = molecular target: T6, Polyunsaturated fatty acid 5-lipoxygenase (Rattus norvegicus) (UniProt P12527); assay: In vitro inhibitory activity against polymorphonuclear leukocyte 5-lipoxygenase in rat cell at 3 uM; procedure, shortened: as §2
T6 sequence (whole entry): T2 sequence (P12527 whole entry)

[13] = molecular target: T4, Cyclooxygenase (Rattus norvegicus); assay: Inhibition of Prostaglandin G/H synthase in rat polymorphonuclear leukocytes; assay type: cell-based; parameters: concentration or dose not given beside the values; settings: concentration not given here
Procedure, shortened: (§6)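 Homogenate of glycogen-elicited rat peritoneal PMNs in 0.1 M Tris-HCl pH 8.2 with 10 μM NDGA, preincubated 5 min at 37 °C with compound (≤0.1% DMSO). [14C]arachidonic acid (8 μM) added with 4 mM glutathione and epinephrine; 10 min reaction. TxB2 and PGF2α separated by TLC and counted.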

[14] = molecular target: T6, Polyunsaturated fatty acid 5-lipoxygenase (Rattus norvegicus); assay: In vitro inhibitory activity against polymorphonuclear leukocyte 5-lipoxygenase in rat cell at 10 uM; procedure, shortened: as §2
[15] = molecular target: T4, Cyclooxygenase (Rattus norvegicus); assay: In vitro inhibitory activity against rat polymorphonuclear leukocyte Prostaglandin G/H synthase at 30 uM; assay type: protein assay; procedure, shortened: as §6
[16] = test system: 5-lipoxygenase (Cavia porcellus); assay: In vitro inhibitory activity against polymorphonuclear leukocyte 5-lipoxygenase using guinea pig supernatant at 10 uM
[17] = molecular target: T6, Polyunsaturated fatty acid 5-lipoxygenase (Rattus norvegicus); assay: In vitro inhibitory activity against polymorphonuclear leukocyte 5-lipoxygenase in rat cell at 1 uM; procedure, shortened: as §2
[18] = molecular target: T7, Cyclooxygenase (Rattus norvegicus, UniProt P35355+Q63921); assay: In vitro inhibitory activity against rat polymorphonuclear leukocyte Prostaglandin G/H synthase; assay type: functional; procedure, shortened: as §5
T7 sequence (P35355 whole entry): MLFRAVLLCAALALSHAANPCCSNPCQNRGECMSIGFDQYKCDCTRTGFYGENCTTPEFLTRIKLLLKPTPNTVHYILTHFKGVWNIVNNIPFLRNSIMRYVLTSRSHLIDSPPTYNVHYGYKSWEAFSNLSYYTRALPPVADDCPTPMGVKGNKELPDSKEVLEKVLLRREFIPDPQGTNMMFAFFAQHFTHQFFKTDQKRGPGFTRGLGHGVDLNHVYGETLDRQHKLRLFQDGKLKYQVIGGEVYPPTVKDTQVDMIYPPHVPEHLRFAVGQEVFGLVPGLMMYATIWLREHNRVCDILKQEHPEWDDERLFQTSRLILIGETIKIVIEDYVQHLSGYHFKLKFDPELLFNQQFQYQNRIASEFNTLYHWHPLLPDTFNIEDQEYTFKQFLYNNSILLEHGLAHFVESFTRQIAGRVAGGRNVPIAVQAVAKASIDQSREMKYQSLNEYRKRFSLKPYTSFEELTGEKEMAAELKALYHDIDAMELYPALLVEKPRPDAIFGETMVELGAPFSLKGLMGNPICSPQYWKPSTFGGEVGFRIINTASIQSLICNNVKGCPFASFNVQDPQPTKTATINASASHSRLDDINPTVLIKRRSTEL
T7 sequence (Q63921 whole entry): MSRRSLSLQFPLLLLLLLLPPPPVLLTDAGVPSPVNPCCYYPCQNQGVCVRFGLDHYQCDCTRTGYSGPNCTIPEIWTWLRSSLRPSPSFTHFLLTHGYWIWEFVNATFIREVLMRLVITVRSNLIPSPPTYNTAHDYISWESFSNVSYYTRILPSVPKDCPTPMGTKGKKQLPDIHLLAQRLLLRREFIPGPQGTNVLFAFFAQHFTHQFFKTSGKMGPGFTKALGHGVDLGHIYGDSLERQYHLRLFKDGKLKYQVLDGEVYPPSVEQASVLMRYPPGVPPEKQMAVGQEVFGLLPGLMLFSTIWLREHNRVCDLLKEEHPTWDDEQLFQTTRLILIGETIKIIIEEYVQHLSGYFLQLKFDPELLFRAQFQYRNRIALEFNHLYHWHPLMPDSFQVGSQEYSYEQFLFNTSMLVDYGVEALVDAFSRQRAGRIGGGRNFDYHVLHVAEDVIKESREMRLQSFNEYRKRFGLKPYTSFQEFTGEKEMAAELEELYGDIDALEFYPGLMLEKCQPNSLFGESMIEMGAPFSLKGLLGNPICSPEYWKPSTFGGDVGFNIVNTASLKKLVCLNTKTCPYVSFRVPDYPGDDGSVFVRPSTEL

[19] = molecular target: T4, Cyclooxygenase (Rattus norvegicus); assay: In vitro inhibitory activity against rat polymorphonuclear leukocyte Prostaglandin G/H synthase at 10 uM; assay type: protein assay; procedure, shortened: as §6

O=C(Cc1ccc(OCc2ccccc2)cc1)N(O)Cc1ccccc1
IC50 [1]: 120 nM | IC50 [2]: 100 nM | Inhibition [3]: 37% | inhibition [4]: 47% | inhibition [5]: 32%

O=C(CCCc1ccccc1)NCCc1ccccc1
inhibition [6]: < 10% | inhibition [7]: < 10% | inhibition [8]: 12% | inhibition [9]: < 10%

O=C(CCCc1ccccc1)NO [PHENYLBUTYRYLHYDROXAMIC ACID]
inhibition in vivo at 200 mg/kg [10]: 11% | inhibition [11]: -8% | inhibition [12]: 11% | Inhibition [3]: 28%

CCC(Cc1ccccc1)N(O)C(=O)Cc1ccc(OCc2ccccc2)cc1 (stereo unspecified)
IC50 [1]: 3000 nM | inhibition [13]: 44% | IC50 [2]: 2500 nM | Inhibition [3]: 38% | inhibition [4]: < 10%

O=C(O)CCCN(O)C(=O)CCCc1ccccc1
inhibition [14]: 1% | inhibition [13]: < 10% | Inhibition [3]: 34% | inhibition [4]: 15%

O=C(Cc1ccc(OCc2ccccc2)cc1)N(Cc1ccccc1)OCc1ccccc1
inhibition [6]: < 10% | inhibition [15]: 24% | inhibition [16]: < 10% | inhibition [9]: 22%

O=C(Cc1ccc(OCc2ccccc2)cc1)NO
inhibition [13]: 16% | inhibition [17]: 3%

O=C(c1ccc(OCc2ccccc2)cc1)N(O)CCc1ccccc1
IC50 [18]: 75000 nM | inhibition [4]: < 10%

CC(C)Cc1ccc(C(C)C(=O)N(Cc2ccccc2)OCc2ccccc2)cc1 (stereo unspecified)
inhibition [6]: < 10% | inhibition [14]: < 10% | inhibition [13]: 39% | inhibition [9]: < 10%

CCCN(O)C(=O)Cc1ccc(OCc2ccccc2)cc1
IC50 [1]: 160 nM | inhibition in vivo at 200 mg/kg [10]: 0% | IC50 [2]: 100 nM | Inhibition [3]: 82% | IC50 [18]: 30000 nM

CC(c1ccccc1)N(O)C(=O)Cc1ccc(OCc2ccccc2)cc1 (stereo unspecified)
inhibition [19]: 38% | Inhibition [3]: 47%

— ChEMBL document CHEMBL1124558, “Differential effects of a series of hydroxamic acid derivatives on 5-lipoxygenase and cyclooxygenase from neutrophils and 12-lipoxygenase from platelets and their in vivo effects on inflammation and anaphylaxis” (J Med Chem, 1989)
